# Source: PubChem BioAssay
# OX1R antag-1 – OX1R (HCRTR1) antagonists, primary screen, fluorescence, CHO/OX1R cells, Fluo-8 calcium, orexin A. Orexin/Hypocretin receptor type 1 (Homo sapiens), O43613. Fluo-8 calcium fluorescence. inhibition, % at 5 µM. hit rate 0.43% among 330,000. AID 434989, 2010;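 active = inhibition above its plate's threshold, mean inhibition of all tested compounds on the plate plus 3 SD, cut at about 37% in these data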;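 also: 0% = orexin A challenge wells and 100% = SB-334867-A antagonist wells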
# TAAR1 ag – human TAAR1 agonists, primary screen, Fluo-8 calcium fluorescence, CHO RD-HGA16 cells. AID 624467, 2012. vehicle wells 0%, saturating PEA agonist 100%. Trace amine-associated receptor 1 (Homo sapiens), Q96RJ0. activation, % at 3 µM. hit rate 0.99% among 360,000;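 active = activation above the mean activation of all test compounds in the run plus 3 SD, cut at about 38% in these data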
# Target sequence (Q96RJ0 whole entry, looked up): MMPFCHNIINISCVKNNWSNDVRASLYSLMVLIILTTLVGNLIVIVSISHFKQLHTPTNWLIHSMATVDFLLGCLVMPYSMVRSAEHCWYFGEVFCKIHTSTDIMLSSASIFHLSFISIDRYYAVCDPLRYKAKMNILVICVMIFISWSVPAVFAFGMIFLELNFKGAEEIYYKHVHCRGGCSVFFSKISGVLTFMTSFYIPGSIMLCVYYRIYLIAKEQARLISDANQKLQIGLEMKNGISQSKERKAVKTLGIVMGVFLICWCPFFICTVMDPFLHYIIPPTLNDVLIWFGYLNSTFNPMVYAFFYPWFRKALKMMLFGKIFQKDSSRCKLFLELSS
#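 test system = CHO RD-HGA16 cells carrying human TAAR1 plus Gα16 | schedule = 17-24 h seeding, 75 min 37 °C dye, 30 min RT | compound dosing = 3 µM single concentration | control set = DMSO and PEA EC100 | replicates = n 1 | signal = Fluo-8 fluorescence, 5 s baseline then 140 s kinetic read | measure = percent activation vs PEA EC100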
# TAAR1 antagonist – human TAAR1 antagonists, primary screen, Fluo-8 calcium fluorescence, CHO RD-HGA16 cells. AID 624466, 2012. inhibition, % at 3 µM. Trace amine-associated receptor 1 (Homo sapiens), Q96RJ0. hit rate 1.5% among 360,000. antagonist;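 active = inhibition above a per-plate cutoff, the mean inhibition of test compounds on that plate plus 3 SD, cut at about 49% in these data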;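 also: 0% = DMSO plus EC80 beta-PEA response and 100% = DMSO alone without agonist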
#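 System: CHO RD-HGA16 cells bearing hTAAR1. Reagent: EC80 β-phenethylamine stimulus. Schedule: seeding 17-24 h prior, 75-min 37 °C, 30-min RT dye loading. Signal: Fluo-8 intracellular calcium dye fluorescence, real-time kinetic reads. Read-out: % inhibition from peak post-agonist over basal fluorescence ratio. Benchmarks: vehicle wells and EC80 agonist wells. Replicates: n of 1.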
# OX1R antag-2 – antagonists of human orexin 1 receptor (OX1R) | Orexin/Hypocretin receptor type 1 (Homo sapiens), O43613 | OX1R-expressing cells, FRET antagonist read-out | inhibition, % at 6.6 µM | hit rate 1.8% among 330,000; in the data active = inhibition mostly above about 38%, no sharp cut-off; inactive = mostly below about 40%;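 also: 0% = agonist challenge alone and 100% = reference antagonist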
# CHO parental Ca – ATP-evoked calcium signal inhibitors, parental CHO, primary screen, counter-screen for OX1R antagonist project, cell-based, fluorescence, Fluo-8 calcium dye; inhibition, % at 5.6 µM; parental CHO-K1, ATP-induced calcium, Fluo-8 fluorescence; hit rate 0.63% among 330,000;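 active = inhibition above that plate's mean sample inhibition plus 3 SD, cut at about 26% in these data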;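 also: 0% = ATP-challenged DMSO wells and 100% = DMSO wells without ATP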
#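 test system = CHO parental line | reagent = ATP stimulus | measured by = intracellular calcium via Fluo-8 no-wash fluorescent dye | control set = ATP and no-ATP DMSO wells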
# NTR1 agonist – agonists of human NTR1, primary screen, imaging, U2OS cells, beta-arrestin-GFP, high content; Neurotensin receptor type 1 (Homo sapiens), P30989; NTR1-U2OS beta-arrestin-GFP spot imaging, agonist mode; activation, % at 20 µM; hit rate 0.17% among 330,000; AID 493036, 2011;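 active = activation at or above 40% of the spot to cytoplasm intensity ratio, with at least 20 cells analyzed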;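 also: 0% = DMSO without peptide and 100% = 100 nM NTR1 peptide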
# TAAR1 nonsel count – nonselective antagonists in TAAR1 counter-screen cells, counter-screen for hTAAR1 antagonist project, cell-based, fluorescence, calcium; shares compounds with TAAR1 antagonist; counterscreen cell line, antagonist mode; inhibition, % at 3 µM; hit rate 77% among 2,400; AID 651780, 2012; in the data active = inhibition above about 22%;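 also: CHO-Ga16 host cells stimulated with ATP at an EC80 level; 0% = agonist EC80 plus vehicle and 100% = vehicle without agonist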
# TAAR1 ant conf – human TAAR1 antagonists, retest of hits, confirmation, cell-based, fluorescence; shares compounds with TAAR1 antagonist; TAAR1-expressing cells, fluorescence antagonist read-out; inhibition, % at 3 µM; hit rate 40% among 2,400; AID 651785, 2012; in the data active = inhibition above about 49%;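 also: CHO-Ga16 host cells challenged with agonist PEA near its EC80; 0% = agonist at EC80 plus vehicle and 100% = vehicle with no agonist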
# Ga16 ag counter – calcium activation in Ga16-expressing cells, counter-screen for TAAR1 antagonist project, cell-based, fluorescence. shares compounds with TAAR1 antagonist. agonist counterscreen. activation, % at 3 µM. hit rate 18% among 2,400. AID 651953, 2012; in the data active = activation above about 12%;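 also: 0% = vehicle wells and 100% = saturating stimulus response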
# TAAR1 ag count – TAAR1 activation by candidate antagonists – cell-based, fluorescence, counter-screen for TAAR1 antagonist project; shares compounds with TAAR1 antagonist; activation, % at 3 µM; hit rate 2% among 2,400; hTAAR1 cell line, agonist mode; in the data active = activation above about 37%;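 also: CHO cells stably expressing TAAR1 with calcium dye readout; 0% = DMSO vehicle and 100% = full agonist response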
# Starred values were filed as active, the others as inactive; x = no result given. Hits are enriched below; roughly 4% of the tested compounds scored in any of these assays.
SMILES,OX1R antag-1,TAAR1 ag,TAAR1 antagonist,OX1R antag-2,CHO parental Ca,NTR1 agonist,TAAR1 nonsel count,TAAR1 ant conf,Ga16 ag counter,TAAR1 ag count
COc1ccccc1C(=O)NCCC(=O)Nc1ncccc1O,-5.7,0.5,-8.8,7.7,-9.4,0.2,x,x,x,x
O=C(NCC1CCCCC1)c1ccc([N+](=O)[O-])cc1,-10.4,1.8,1.1,27.0,2.3,1.9,x,x,x,x
COCCN(C(=O)COC(=O)c1nc(Cl)ccc1Cl)c1c(N)n(Cc2ccccc2)c(=O)[nH]c1=O,-9.6,1.4,-10.9,8.0,-18.8,-0.7,x,x,x,x
O=[N+]([O-])c1cccc(-c2ccc(/C=N/n3c(-c4ccccc4)n[nH]c3=S)o2)c1,-2.0,1.9,-2.5,11.6,-8.7,x,x,x,x,x
CC1(c2nnc(-c3ccccc3)o2)CC(c2c(Cl)cccc2Cl)=NO1 (stereo unspecified),-14.6,21.0,70.2*,10.0,-22.9,0.6,22.6*,53.2*,6.4,6.6
Cc1[nH]c2ccccc2c1C(=O)COC(=O)C1CC(=O)N(Cc2ccccc2)C1 (stereo unspecified),-11.9,26.1,70.3*,32.2,-13.6,0.9,30.8*,52.7*,12.9*,13.1
CC(C)COc1ccc(C(=O)N/N=C/c2ccoc2)cc1,-20.9,-1.1,62.3*,44.0,2.1,2.7,13.2,36.9,8.4,10.4
COc1ccc(C)cc1NC(=O)Cc1csc(NC(=O)Nc2ccccc2OC)n1,x,6.5,72.6*,x,x,x,26.9*,47.7,8.3,6.1
Cc1ccc(C)c(-c2cc(C(=O)Nc3cccnc3)c3ccccc3n2)c1,-26.1,4.4,60.7*,38.3,-15.9,-0.7,24.7*,49.0*,13.0*,18.4
O=C(N=Nc1c(O)[nH]c2c(Cl)cc(Cl)cc12)c1ccccc1O,x,1.8,24.0,x,x,x,x,x,x,x
Fc1cc(F)cc(Nc2nc(Cl)nc(NC3CCCC3)n2)c1,5.8,16.3,55.7*,8.6,-12.4,34.9,17.3,17.5,1.0,1.8
COc1ccc(-c2cc(C(=O)N/N=C/c3cc(OC)c(OC)cc3OC)c3ccccc3n2)cc1,-25.5,8.5,68.2*,2.8,-19.2,0.2,28.2*,36.0,6.1,2.7
O=C(OCCOc1ccc(Br)cc1)c1ccc(Cl)c(S(=O)(=O)N2CCOCC2)c1,4.1,2.4,18.7,14.5,9.2,1.1,x,x,x,x
O=C(NC1CCCC1)c1cc(=O)[nH]c2ccccc12,-7.8,4.1,4.7,2.2,-2.4,0.7,x,x,x,x
Cc1cc(C)cc(NC(=O)CSc2nnnn2-c2cccnc2)c1,-10.7,-1.4,1.1,28.8,-4.2,0.5,x,x,x,x
CCCCCCC(=O)Nc1ccc(Br)cn1,-26.5,-2.7,-20.0,7.8,-9.4,1.0,x,x,x,x
NS(=O)(=O)c1cccc(NC(=O)c2cc(-c3cccs3)nc3ccccc23)c1,-5.1,10.6,67.2*,16.8,-9.1,1.4,37.5*,49.5*,7.8,10.1
COc1ccc(Sc2ccc(-c3nc4cnccn4c3NC3CCCCC3)cc2OC)cc1,10.3,10.1,57.8*,4.6,-9.8,5.3,29.1*,41.3,3.5,4.0
